Experimental data pooled from the literature.
Lines come from different studies, so protocols differ.
MAPK14: Mitogen-activated protein kinase 14 (MAPK14, Homo sapiens, UniProt Q16539)
MAPK14 T106M: Mitogen-activated protein kinase 14 (MAPK14, Homo sapiens, UniProt Q16539, T106M)

With `CSc1cccnc1N1CCN(Cc2nc3ccccc3[nH]2)CC1` the remaining binding was 100% (MAPK14; cell-free assay, competition with immobilised ligand; 1 µM).
`CCN(CC)CCNC(=O)c1c(C)[nH]c(/C=C2\C(=O)Nc3ccc(F)cc32)c1C` gave an inhibition of 5% (MAPK14 T106M; enzyme activity, inhibitor; 0.3 µM).
With `O=C1NC(c2ccccn2)Sc2ccccc21` (centres unmarked) the remaining binding was 81% (MAPK14; cell-free assay, competition with immobilised ligand; 1 µM).
The inhibition of `Cc1ccc(Nc2nccc(N(C)c3ccc4c(C)n(C)nc4c3)n2)cc1S(N)(=O)=O` is reported as 6% (MAPK14; enzyme activity, inhibitor; 0.3 µM).
With `Cc1c(C(=O)O)cc(-c2ccc(C3CCNCC3)cc2)c2ccc(-c3ccc(C(F)(F)F)cc3)cc12` the remaining binding was 100% (MAPK14; binding, competition with immobilised ligand; 1 µM).
`Cc1ccc(NC(=O)c2ccc(C)c(C(F)(F)F)c2)cc1C#Cc1nn(C2CCC(O)CC2)c2ncnc(N)c12` (centres unmarked) has a remaining signal of 3% (MAPK14; cell-free assay; 10 µM).
`Cc1cnc(NC2CCOCC2)nc1-n1cnc(C(=O)NC(CN)c2cc(F)cc(Cl)c2)c1` (centres unmarked) gave a remaining activity of 55% (MAPK14 T106M; enzyme activity, inhibitor, radiometric; 1 µM).
The remaining signal of `N#CCCc1ccc2c(c1)-c1[nH]c3ccc([N+](=O)[O-])cc3c1CC(=O)N2` is reported as 91.8% (MAPK14; cell-free assay; 0.5 µM).
`Nc1nc(NC2CCCCC2)sc1C(=O)c1ccccc1` has a remaining activity of 24% (MAPK14; enzyme activity, inhibitor; 10 µM).
`CC(C)(O)c1cncc(-c2nc3ccc(F)cc3n2C2CC2)c1` has a remaining binding of 100% (MAPK14; cell-free assay, competition with immobilised ligand; 1 µM).
`CC(C)(O)[C@H]1CC[C@H](Nc2ccc3ncc(-c4cccc(C(F)(F)F)c4)n3n2)CC1` has a remaining activity of 86.4% (MAPK14; enzyme activity, inhibitor; 1 µM).
The activity vs control of `COc1cc(/C=C/C(=O)CC(=O)/C=C/c2ccc(O)c(OC)c2)ccc1O` is reported as 104% (MAPK14; enzyme activity, inhibitor; 1 µM).
With `Cc1sc(C(=O)NC2COC2)cc1-n1cc(NC(=O)Nc2c(F)cccc2Cl)cn1` the remaining activity was 93.2% (MAPK14; enzyme activity, inhibitor; 10 µM).
For `c1nc2c(Nc3ccc4c(c3)OCCO4)nc(Nc3ccc4c(c3)OCCO4)nc2[nH]1`, the activity vs control was 90% (MAPK14; enzyme activity, inhibitor; 10 µM).
With `O=C1Nc2ccc(Cl)cc2C1=Cc1cc(Cl)c(O)c(Cl)c1` the remaining signal was 74.6% (MAPK14; cell-free assay; 0.5 µM).
With `Cc1cc(-n2nc(Cc3cc(F)cc(C(F)(F)F)c3)nc2C)ccc1C(N)=O` the remaining binding was 95% (MAPK14; cell-free assay, competition with immobilised ligand; 1 µM).
With `CC(C)(C)c1nc2c(s1)c1nc(N)ncc1c1ccc(NS(=O)(=O)c3c(F)cccc3F)c(F)c12` the remaining activity was 96% (MAPK14; enzyme activity, inhibitor, radiometric; 1 µM).
The inhibition of `CN(C)C1CCN(CC#Cc2nn(C3CCCC3)c3nc(NCc4ccccc4)ncc23)C1` (centres unmarked) is reported as 8% (MAPK14; enzyme activity, inhibitor, FRET; 0.1 µM).
`Cc1noc([C@H]2C[C@@H](c3ccc(C(F)(F)F)cc3)CN(C(=O)N3CCS(=O)(=O)C3)C2)n1` has a remaining binding of 79% (MAPK14; cell-free assay, competition with immobilised ligand; 1 µM).
The inhibition of `CNC(=O)c1cc(Oc2ccc(NC(=O)Nc3ccc(Cl)c(C(F)(F)F)c3)cc2)ccn1` is reported as 90% (MAPK14 T106M; enzyme activity, inhibitor; 10 µM).
